The values that follow come from ChEMBL document CHEMBL4261550, “Triazolopyrimidines identified as reversible myeloperoxidase inhibitors” (Medchemcomm, 2017).

Calls of active or inactive are those of the source. The calls are words filed in the database; no cut-off is given here.

The target in data set [1] is Cytochrome P450 3A4 (Homo sapiens, UniProt P08684). Put plainly: Inhibition of CYP3A4 (unknown origin). The class given is ADME.
For data set [2], the target named is T1, Myeloperoxidase (Homo sapiens) (UniProt P05164).
T1 sequence (whole entry): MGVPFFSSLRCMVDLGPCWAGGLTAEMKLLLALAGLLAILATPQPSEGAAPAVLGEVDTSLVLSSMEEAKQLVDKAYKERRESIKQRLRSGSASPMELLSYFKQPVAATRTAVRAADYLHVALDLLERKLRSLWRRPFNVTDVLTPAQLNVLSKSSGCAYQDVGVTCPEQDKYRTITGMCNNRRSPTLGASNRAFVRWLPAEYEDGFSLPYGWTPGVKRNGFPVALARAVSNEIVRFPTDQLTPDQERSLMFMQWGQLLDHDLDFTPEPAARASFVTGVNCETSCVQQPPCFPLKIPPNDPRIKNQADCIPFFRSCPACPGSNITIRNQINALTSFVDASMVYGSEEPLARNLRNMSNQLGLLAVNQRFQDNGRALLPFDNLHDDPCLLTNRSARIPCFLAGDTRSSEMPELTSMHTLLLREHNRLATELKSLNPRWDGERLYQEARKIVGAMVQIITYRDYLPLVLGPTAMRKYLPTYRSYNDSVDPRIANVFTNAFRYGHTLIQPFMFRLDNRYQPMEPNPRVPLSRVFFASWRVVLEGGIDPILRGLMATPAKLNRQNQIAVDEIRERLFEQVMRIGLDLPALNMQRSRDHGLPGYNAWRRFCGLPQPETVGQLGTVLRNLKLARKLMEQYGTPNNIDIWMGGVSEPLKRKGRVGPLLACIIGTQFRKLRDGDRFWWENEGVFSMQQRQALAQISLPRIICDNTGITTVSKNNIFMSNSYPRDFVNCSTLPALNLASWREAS
Briefly: Reversible inhibition of human MPO peroxidase activity at 50 to 250 nM preincubated for up to 30 mins followed by H2O2 addition and 2 to 10 times compound dilution measured at 30 secs time interval for 5 mins by amplex red reagent based fluorescence assay. A digest of the protocol:
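20 nM MPO in phosphate buffer with 100 nM H2O2 and inhibitor at 2–10-fold enzyme concentration. Controls: 0.2% DMSO, irreversible hydrazide. Aliquots taken after 2, 10, 20 and 30 min and passed through a G50 spin column. 5 µL flow-through assayed by Amplex Red; initial rate gave % activity remaining versus control. Also run with 100 mM NaCl and 150 µM L-methionine.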

The nature of data set [3]: Plasma concentration in PMA-stimulated C57BL6 mouse neutrophil degranulation model at 30 mg/kg, po after 20 mins. It is filed as ADME, organism-based.
A short description of data set [4]: Ratio of plasma concentration in PMA-stimulated C57BL6 mouse neutrophil degranulation model at 100 mg/kg, po after 20 mins to in vitro IC50 for MPO in PMA-stimulated human neutrophils. The class given is ADME, organism-based. To be noted: in vivo.
Data set [5] has as its target T2, Myeloperoxidase (Homo sapiens, UniProt P05164).
T2 sequence (P05164 whole entry): T1 sequence (whole entry)
Put plainly: Inhibition of human MPO chlorination activity assessed as reduction in ApoA1-mediated [1,2 3H]-cholesterol efflux in PMA-stimulated human THP1 cells preincubated with enzyme and ApoA1 for 30 mins in presence of H2O2 followed by addition to THP1 cells and measured after overnight incubation.

Data set [6] in a line: Plasma concentration in PMA-stimulated C57BL6 mouse neutrophil degranulation model at 100 mg/kg, po after 20 mins. The class given is ADME, organism-based.
Data set [7] in a line: Protein binding in mouse plasma. To be noted: read-out: PPB (converted). The class given is ADME, cell-free.
The subject of data set [8] is Mus musculus. Put plainly: In vivo inhibition of MPO in PMA-stimulated C57BL6 mouse neutrophil degranulation model assessed as reduction in HOCl production at 30 mg/kg, po pretreated for 20 mins followed by PMA stimulation and measured after 2 mins by luminol chemiluminescence assay relative to control. The class given is functional. A digest of the protocol: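 C57Bl6 mice dosed orally 30 mpk or vehicle 20 min before retro-orbital PMA 0.62 mg/kg; blood drawn 2 min after PMA and held on ice; 100 μL blood mixed with luminol, chemiluminescence read kinetically 25 min at 37 °C, HOCl production rate calculated.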

For data set [9], the system named is Mus musculus. Put plainly: In vivo inhibition of MPO in PMA-stimulated C57BL6 mouse neutrophil degranulation model assessed as reduction in HOCl production at 100 mg/kg, po pretreated for 20 mins followed by PMA stimulation and measured after 2 mins by luminol chemiluminescence assay relative to control. It is filed as functional.
Data set [10] concerns the target T3, Cytochrome P450 2B6 (Homo sapiens, UniProt P20813).
T3 sequence (P20813 whole entry): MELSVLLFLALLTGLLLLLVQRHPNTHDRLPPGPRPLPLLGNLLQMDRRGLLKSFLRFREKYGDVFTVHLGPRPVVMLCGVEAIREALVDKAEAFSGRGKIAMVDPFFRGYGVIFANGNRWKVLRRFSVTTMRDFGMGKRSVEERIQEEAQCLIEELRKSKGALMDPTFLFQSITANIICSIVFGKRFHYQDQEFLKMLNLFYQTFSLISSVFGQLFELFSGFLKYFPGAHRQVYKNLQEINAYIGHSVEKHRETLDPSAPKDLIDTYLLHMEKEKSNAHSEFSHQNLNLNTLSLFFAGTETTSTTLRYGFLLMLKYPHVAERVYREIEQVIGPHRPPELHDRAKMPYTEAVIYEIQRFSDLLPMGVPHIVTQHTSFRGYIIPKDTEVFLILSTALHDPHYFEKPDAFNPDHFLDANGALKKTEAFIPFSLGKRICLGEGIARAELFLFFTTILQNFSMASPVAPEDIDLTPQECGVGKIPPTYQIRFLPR
Briefly: Inhibition of CYP2B6 (unknown origin). The class given is ADME.

In data set [11] the target is Cytochrome P450 2C9 (Homo sapiens, UniProt P11712). Put plainly: Inhibition of CYP2C9 (unknown origin). It is filed as ADME.
Chain of Cytochrome P450 2C9 (P11712 whole entry): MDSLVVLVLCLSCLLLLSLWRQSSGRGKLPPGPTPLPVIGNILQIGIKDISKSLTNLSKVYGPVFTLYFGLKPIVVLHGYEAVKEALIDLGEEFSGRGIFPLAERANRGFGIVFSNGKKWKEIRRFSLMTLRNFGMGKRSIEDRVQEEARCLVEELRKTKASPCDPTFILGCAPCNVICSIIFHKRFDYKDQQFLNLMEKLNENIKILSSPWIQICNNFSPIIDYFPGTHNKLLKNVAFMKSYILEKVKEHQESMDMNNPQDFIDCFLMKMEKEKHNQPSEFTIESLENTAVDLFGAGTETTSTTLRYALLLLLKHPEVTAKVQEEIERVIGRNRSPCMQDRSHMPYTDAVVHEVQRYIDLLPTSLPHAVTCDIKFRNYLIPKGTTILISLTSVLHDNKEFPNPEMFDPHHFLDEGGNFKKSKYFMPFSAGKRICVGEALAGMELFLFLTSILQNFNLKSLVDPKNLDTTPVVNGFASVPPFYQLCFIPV

Chain of Cytochrome P450 3A4 (P08684 whole entry): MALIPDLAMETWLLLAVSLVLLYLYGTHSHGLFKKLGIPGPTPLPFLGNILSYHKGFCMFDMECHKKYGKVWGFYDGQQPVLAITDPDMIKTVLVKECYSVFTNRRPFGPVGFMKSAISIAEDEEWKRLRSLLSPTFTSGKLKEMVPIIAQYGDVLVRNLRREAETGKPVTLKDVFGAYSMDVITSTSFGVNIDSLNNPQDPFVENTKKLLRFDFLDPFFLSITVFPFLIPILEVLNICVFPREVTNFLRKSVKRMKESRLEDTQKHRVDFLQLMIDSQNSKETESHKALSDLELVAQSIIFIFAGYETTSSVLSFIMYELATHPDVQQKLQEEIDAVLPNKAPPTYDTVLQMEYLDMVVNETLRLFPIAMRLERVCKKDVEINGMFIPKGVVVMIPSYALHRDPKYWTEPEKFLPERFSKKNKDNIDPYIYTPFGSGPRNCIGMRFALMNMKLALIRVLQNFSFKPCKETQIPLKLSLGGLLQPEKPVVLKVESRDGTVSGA

What is called IC50 is the concentration needed to halve the response being measured. A lower IC50 goes with higher potency. As a reminder, the EC50 is the concentration giving half of the maximal effect. As a reminder, the inhibition in vivo is the percentage by which the read-out fell short of the control. For the compound `Nc1nc(OCc2ccccc2)c2[nH]nnc2n1`, in [1], 14 µM corresponded to half-maximal inhibition (IC50). For the same compound, in [2], the inhibition entry is “Active”. For the same compound, the concentration at 20 min in data set [3] came out at 180 µM; in data set [6], 460 µM. For the same compound, in data set [4], the Ratio stood at 92. Moreover, the EC50 in data set [5] turned out to be 10 µM. Besides, in data set [7], the fraction unbound is 0.13. For the same compound, the inhibition in vivo at 30 mg/kg in data set [8] stood at 50%. For the same compound, in data set [9], the inhibition in vivo at 100 mg/kg stood at 70%.

As to `Nc1ccc(Oc2cc(Cl)c(Cl)cc2Cl)cn1`, the IC50 in data set [10] and in [11] was less than 0.1 µM in each case.
